Laboratory results reported in ChEMBL document CHEMBL4373711, “Development of 3,5-Dinitrophenyl-Containing 1,2,4-Triazoles and Their Trifluoromethyl Analogues as Highly Efficient Antitubercular Agents Inhibiting Decaprenylphosphoryl-β-d-ribofuranose 2'-Oxidase” (J Med Chem, 2019).
≈ marks a conversion by molar mass, not a printed value. Calls of active or inactive are those of the source. No cut-off for these calls is given here.

Key:
Candida tropicalis = experiment: Antifungal activity against Candida tropicalis ATCC 750 CCM 8264 at highest concentration measured after 24 to 48 hrs by alamar blue dye based broth microdilution assay; type: functional, organism-based
Lichtheimia corymbifera = experiment: Antifungal activity against Lichtheimia corymbifera CCM 8077 at highest concentration measured after 24 to 48 hrs by alamar blue dye based broth microdilution assay; type: functional, organism-based
Mycobacterium kansasii [1] = experiment: Antimycobacterial activity against Mycobacterium kansasii 6509/96 after 14 days; type: functional; conditions: 6509/96, 336 h
In short: (§1)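 Microdilution in Šula's semisynthetic medium; compounds in DMSO at 32–0.03 µM. Inoculum from 1.0 McFarland suspension diluted 10-4. […] Isoniazid and rifampicin as reference drugs.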

Aspergillus fumigatus = experiment: Antifungal activity against Aspergillus fumigatus ATCC 204305 at highest concentration measured after 24 to 48 hrs by alamar blue dye based broth microdilution assay; type: functional, organism-based
Candida parapsilosis = experiment: Antifungal activity against Candida parapsilosis ATCC 22019 CCM 8260 at highest concentration measured after 24 to 48 hrs by alamar blue dye based broth microdilution assay; type: functional, organism-based
[2] = Cytotoxicity against human A431 cells assessed as cell viability at 30 uM after 48 hrs by CellTiter 96 aqueous one solution assay relative to control; type: cell-based, A-431; conditions: read-out: Activity
In short: (§2)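 HepG2 (DMEM, 10% FBS, 1 mM pyruvate) or A431 (DMEM, 10% FBS) seeded 10,000 cells/well, 24 h at 37 °C, 5% CO2, then 30 µM compound for 48 h. MTS reagent 60 min, absorbance 490 nm, background subtracted; 0.1% DMSO vehicle = 100%, 10% SDS = 0% viability.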

Aspergillus flavus = experiment: Antifungal activity against Aspergillus flavus CCM 8363 at highest concentration measured after 24 to 48 hrs by alamar blue dye based broth microdilution assay; type: functional, organism-based
Pseudomonas aeruginosa = experiment: Antibacterial activity against Pseudomonas aeruginosa ATCC 27853 CCM 3955 at highest concentration measured after 24 to 48 hrs by alamar blue dye based broth microdilution assay; type: functional, organism-based
Mycobacterium kansasii [3] = experiment: Antimycobacterial activity against Mycobacterium kansasii CNCTC My 235/80 after 14 days; type: functional; conditions: CNCTC My 235/80, 336 h; in short: as §1
Mycobacterium kansasii [4] = experiment: Antimycobacterial activity against Mycobacterium kansasii CNCTC My 235/80 after 7 days; type: functional; conditions: CNCTC My 235/80, 168 h; in short: as §1
[5] = tested on: Staphylococcus epidermidis; experiment: Antibacterial activity against Staphylococcus epidermidis at highest concentration measured after 24 to 48 hrs by alamar blue dye based broth microdilution assay; type: functional, organism-based
Enterococcus faecalis = experiment: Antibacterial activity against Enterococcus faecalis ATCC 29212 CCM 4224 at highest concentration measured after 24 to 48 hrs by alamar blue dye based broth microdilution assay; type: functional, organism-based
Mycobacterium avium [6] = experiment: Antimycobacterial activity against Mycobacterium avium CNCTC My 330/88 after 21 days; type: functional; conditions: CNCTC My 330/88, 504 h
In short: (§3)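 M. avium was tested by microdilution in Šula's semisynthetic medium, with compounds dissolved in DMSO and serially diluted from 1000 down to 1. Inoculum was a 1.0 McFarland suspension diluted 10-5. Plates were incubated at 37 °C and read at 14 and 21 days. […] Isoniazid and rifampicin served as standards.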

Mycobacterium kansasii [7] = experiment: Antimycobacterial activity against Mycobacterium kansasii 6509/96 after 21 days; type: functional; conditions: 6509/96, 504 h; in short: as §1
Mycobacterium avium [8] = experiment: Antimycobacterial activity against Mycobacterium avium CNCTC My 330/88 after 14 days; type: functional; conditions: CNCTC My 330/88, 336 h; in short: as §3
[9] = tested on: Mycobacterium tuberculosis; experiment: Antimycobacterial activity against Mycobacterium tuberculosis H37Rv CNCTC My 331/88 after 21 days; type: functional; conditions: H37Rv CNCTC My 331/88, 504 h
In short: (§4)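 M. tuberculosis strains (H37Rv and clinical MDR/XDR isolates) tested by microdilution in Šula's semisynthetic medium. Compounds were dissolved in DMSO and tested at 32 to 0.03 µM in twofold steps. Inoculum was a 1.0 McFarland suspension diluted 10-3. Plates were incubated at 37 °C and read at 14 and 21 days.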

Pichia kudriavzevii = experiment: Antifungal activity against Candida krusei ATCC 6258 CCM8271 at highest concentration measured after 24 to 48 hrs by alamar blue dye based broth microdilution assay; type: functional, organism-based
Candida albicans = experiment: Antifungal activity against Candida albicans ATCC 24433 CCM 8320 at highest concentration measured after 24 to 48 hrs by alamar blue dye based broth microdilution assay; type: functional, organism-based
A-431 = experiment: Cytotoxicity against human A431 cells assessed as reduction in cell viability after 48 hrs by CellTiter 96 aqueous one solution assay; type: cell-based; conditions: A-431, 48 h
[10] = tested on: Trichophyton interdigitale; experiment: Antifungal activity against Trichophyton interdigitale ATCC 9533 CCM 8377 at highest concentration measured after 72 to 120 hrs by alamar blue dye based broth microdilution assay; type: functional
[11] = Cytotoxicity against human HepG2 cells assessed as cell viability at 30 uM after 48 hrs by CellTiter 96 aqueous one solution assay relative to control; type: cell-based; conditions: read-out: Activity; in short: as §2
Escherichia coli = experiment: Antibacterial activity against Escherichia coli ATCC 25922 CCM 3954 at highest concentration measured after 24 to 48 hrs by alamar blue dye based broth microdilution assay; type: functional, organism-based
HepG2 = experiment: Cytotoxicity against human HepG2 cells assessed as reduction in cell viability after 48 hrs by CellTiter 96 aqueous one solution assay; type: cell-based; conditions: HepG2, 48 h
Staphylococcus aureus [12] = experiment: Antibacterial activity against Staphylococcus aureus subsp. aureus ATCC 29213 CCM 4223 at highest concentration measured after 24 to 48 hrs by alamar blue dye based broth microdilution assay; type: functional, organism-based
Mycobacterium kansasii [13] = experiment: Antimycobacterial activity against Mycobacterium kansasii CNCTC My 235/80 after 21 days; type: functional; conditions: CNCTC My 235/80, 504 h; in short: as §1
Serratia marcescens = experiment: Antibacterial activity against Serratia marcescens at highest concentration measured after 24 to 48 hrs by alamar blue dye based broth microdilution assay; type: functional, organism-based
Staphylococcus aureus [14] = experiment: Antibacterial activity against methicillin-resistant Staphylococcus aureus subsp. aureus ATCC 43300 CCM 4750 at highest concentration measured after 24 to 48 hrs by alamar blue dye based broth microdilution assay; type: functional, organism-based
Mycobacterium kansasii [15] = experiment: Antimycobacterial activity against Mycobacterium kansasii 6509/96 after 7 days; type: functional; conditions: 6509/96, 168 h; in short: as §1
Klebsiella pneumoniae = experiment: Antibacterial activity against Klebsiella pneumoniae at highest concentration measured after 24 to 48 hrs by alamar blue dye based broth microdilution assay; type: functional, organism-based
[16] = tested on: Mycobacterium tuberculosis; experiment: Antimycobacterial activity against Mycobacterium tuberculosis H37Rv CNCTC My 331/88 after 14 days; type: functional; conditions: H37Rv CNCTC My 331/88, 336 h; in short: as §4

SMILES	Activity (Candida tropicalis)	Activity (Lichtheimia corymbifera)	MIC99 (Mycobacterium kansasii [1]) [µM]	Activity (Aspergillus fumigatus)	Activity (Candida parapsilosis)	Activity (Aspergillus flavus)	Activity (Pseudomonas aeruginosa)	MIC99 (Mycobacterium kansasii [3]) [µM]	MIC99 (Mycobacterium kansasii [4]) [µM]	Activity [5]	Activity (Enterococcus faecalis)	MIC99 (Mycobacterium avium [6]) [µM]	MIC99 (Mycobacterium kansasii [7]) [µM]	MIC99 (Mycobacterium avium [8]) [µM]	MIC99 [9] [µM]	Activity (Pichia kudriavzevii)	Activity (Candida albicans)	Activity [10]	Activity (Escherichia coli)	Activity (Staphylococcus aureus [12])	further results
O=[N+]([O-])c1cc(-c2nnc(SCc3ccc(Cl)cc3)n2Cc2ccccc2)cc(C(F)(F)F)c1	inactive	inactive	0.5 (≈ 0.252 µg/mL)	inactive	inactive	inactive	inactive	0.5 (≈ 0.252 µg/mL)	0.5 (≈ 0.252 µg/mL)	inactive	inactive	250 (≈ 126 µg/mL)	0.5 (≈ 0.252 µg/mL)	250 (≈ 126 µg/mL)	0.5 (≈ 0.252 µg/mL)	inactive	inactive	inactive	inactive	inactive	viability at 48 h, 30 µM [2]: 121%; IC50 (A-431): > 30 µM; viability at 48 h, 30 µM [11]: 68%; IC50 (HepG2): > 30 µM; MIC99 (Mycobacterium kansasii [13]): 0.5 µM (≈ 0.252 µg/mL); Activity (Serratia marcescens): inactive; Activity (Staphylococcus aureus [14]): inactive; MIC99 (Mycobacterium kansasii [15]): 0.5 µM (≈ 0.252 µg/mL); Activity (Klebsiella pneumoniae): inactive; MIC99 [16]: 0.5 µM (≈ 0.252 µg/mL)
COc1ccc(CSc2nnc(-c3cc([N+](=O)[O-])cc([N+](=O)[O-])c3)n2C)cc1	inactive	inactive	2 (≈ 0.803 µg/mL)	inactive	inactive	inactive	inactive	2 (≈ 0.803 µg/mL)	1 (≈ 0.401 µg/mL)	inactive	inactive	16 (≈ 6.42 µg/mL)	2 (≈ 0.803 µg/mL)	16 (≈ 6.42 µg/mL)	0.5 (≈ 0.201 µg/mL)	inactive	inactive	inactive	inactive	inactive	viability at 48 h, 30 µM [2]: 104%; IC50 (A-431): > 30 µM; viability at 48 h, 30 µM [11]: 107%; IC50 (HepG2): > 30 µM; MIC99 (Mycobacterium kansasii [13]): 4 µM (≈ 1.61 µg/mL); Activity (Serratia marcescens): inactive; Activity (Staphylococcus aureus [14]): inactive; MIC99 (Mycobacterium kansasii [15]): 2 µM (≈ 0.803 µg/mL); Activity (Klebsiella pneumoniae): inactive; MIC99 [16]: 0.25 µM (≈ 0.1 µg/mL)
O=[N+]([O-])c1cc(Cn2c(SCc3ccc(Cl)c(Cl)c3)nnc2-c2ccccc2)cc([N+](=O)[O-])c1	inactive	inactive	16 (≈ 8.26 µg/mL)	inactive	inactive	inactive	inactive	8 (≈ 4.13 µg/mL)	4 (≈ 2.07 µg/mL)	inactive	inactive	250 (≈ 129 µg/mL)	16 (≈ 8.26 µg/mL)	250 (≈ 129 µg/mL)	16 (≈ 8.26 µg/mL)	inactive	inactive	inactive	inactive	inactive	MIC99 (Mycobacterium kansasii [13]): 16 µM (≈ 8.26 µg/mL); Activity (Serratia marcescens): inactive; Activity (Staphylococcus aureus [14]): inactive; MIC99 (Mycobacterium kansasii [15]): 8 µM (≈ 4.13 µg/mL); Activity (Klebsiella pneumoniae): inactive; MIC99 [16]: 8 µM (≈ 4.13 µg/mL)
